Laboratory results: ChEMBL document CHEMBL4316617, “Inhibition of the FAD containing ER oxidoreductin 1 (Ero1) protein by EN-460 as a strategy for treatment of multiple myeloma” (Bioorg Med Chem, 2019)
Activity calls are given as the source filed them. The rule behind the calls is not given here.

Assays:
U-266 [1] = test: Cytotoxicity against human U266 cells assessed as reduction in cell viability measured after 72 hrs by MTT assay; assay type: functional, cell-based; details: U-266, 72 h
Summary of the method: (§1)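 MM cell lines exposed to compound for 72 h. MTT (50 μl of 2 mg/ml) added for 4 h, formazan dissolved in DMSO, absorbance read at 570 nm. IC50 calculated; mean ± SD of 3 independent experiments.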

MM1.S = test: Cytotoxicity against human MM1S cells assessed as reduction in cell viability measured after 72 hrs by MTT assay; assay type: functional, cell-based; summary of the method: as §1
[2] = test system: T1, ERO1-like protein alpha (Homo sapiens), Q96HE7 [C104A,C131A,C166A]; test: (§2) Inhibition of recombinant human Ero1Lalpha C104A/C131A/C166A triple mutant (22 to 468 residues) expressed in Escherichia coli BL21(DE3)-RIL measured after 30 mins by Amplex red dye based fluorescence assay
T1 sequence (whole entry): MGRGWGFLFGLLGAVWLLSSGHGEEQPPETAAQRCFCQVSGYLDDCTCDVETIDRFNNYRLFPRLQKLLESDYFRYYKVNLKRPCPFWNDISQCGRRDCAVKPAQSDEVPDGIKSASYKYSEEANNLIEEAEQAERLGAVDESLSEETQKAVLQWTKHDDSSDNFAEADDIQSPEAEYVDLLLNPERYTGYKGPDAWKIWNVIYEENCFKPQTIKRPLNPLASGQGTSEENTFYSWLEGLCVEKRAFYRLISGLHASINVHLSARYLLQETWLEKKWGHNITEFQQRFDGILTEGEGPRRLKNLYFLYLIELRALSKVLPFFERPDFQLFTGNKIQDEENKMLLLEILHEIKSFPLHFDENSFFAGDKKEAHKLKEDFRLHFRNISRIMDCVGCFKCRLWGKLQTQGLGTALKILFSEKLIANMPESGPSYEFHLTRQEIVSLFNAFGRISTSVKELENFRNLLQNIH

ERO1-like protein alpha [3] = target: T2, ERO1-like protein alpha (Homo sapiens, UniProt Q96HE7, C104A/C131A/C166A); test: as §2
[4] = target: Protein disulfide-isomerase (Homo sapiens) (UniProt P07237); test: (§3) Binding affinity to recombinant human His-tagged PDI (18 to 479 residues) expressed in Escherichia coli assessed as melting temperature at 20 uM by SYPRO orange protein gel staining based differential scanning fluorimetry (reference value: 58.86 +/- 0.12 degreeC)
Chain of Protein disulfide-isomerase (Homo sapiens) (P07237 18-508 limits assumed): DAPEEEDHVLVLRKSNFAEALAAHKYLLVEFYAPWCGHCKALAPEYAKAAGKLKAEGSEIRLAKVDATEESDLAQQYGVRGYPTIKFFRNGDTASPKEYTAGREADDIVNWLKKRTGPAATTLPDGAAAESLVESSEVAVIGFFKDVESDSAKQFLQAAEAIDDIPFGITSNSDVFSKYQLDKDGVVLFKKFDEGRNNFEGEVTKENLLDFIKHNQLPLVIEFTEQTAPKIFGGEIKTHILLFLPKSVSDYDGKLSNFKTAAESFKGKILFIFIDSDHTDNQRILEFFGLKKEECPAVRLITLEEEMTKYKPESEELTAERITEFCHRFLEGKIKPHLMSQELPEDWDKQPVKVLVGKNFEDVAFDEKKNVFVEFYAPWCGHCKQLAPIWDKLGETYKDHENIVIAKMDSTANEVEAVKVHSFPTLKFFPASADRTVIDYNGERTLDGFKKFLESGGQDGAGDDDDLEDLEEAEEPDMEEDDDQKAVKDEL

[5] = test system: T1, ERO1-like protein alpha (Homo sapiens), Q96HE7 [C104A,C131A,C166A]; test: as §3, with “Ero1Lalpha C104A/C131A/C166A triple mutant (22” for “His-tagged PDI (18”, “468” for “479”, “coli BL21(DE3)-RIL” for “coli”, “53.15” for “58.86”, “0.15” for “0.12”
[6] = Solubility of the compound at >200 uM; assay type: physicochemical
[7] = Solubility of the compound in pH 7.4 phosphate buffered saline; assay type: physicochemical; details: buffer
[8] = test system: T1, ERO1-like protein alpha (Homo sapiens), Q96HE7 [C104A,C131A,C166A]; test: Competitive inhibition of recombinant human Ero1Lalpha C104A/C131A/C166A triple mutant (22 to 468 residues) expressed in Escherichia coli BL21(DE3)-RIL using varying levels of human PDI as substrate by Lineweaver-burk plot analysis
[9] = target: Lysine-specific histone demethylase 1A (Homo sapiens, UniProt O60341); test: Inhibition of recombinant human LSD1 using ARTK(diMethyl)QTARKSTGGKAPRKQLAPRKQLA as substrate measured after 30 mins by ADHP/horseradish peroxidase coupled fluorescence assay
Summary of the method: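 LSD-1 activity measured with a commercial kit following the manufacturer's instructions. IC50 fitted, N = 2.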

[10] = target: T3, Amine oxidase [flavin-containing] B (Homo sapiens, UniProt P27338); test: Inhibition of MAOB (unknown origin) using kynuramine as substrate
T3 sequence (P27338 whole entry): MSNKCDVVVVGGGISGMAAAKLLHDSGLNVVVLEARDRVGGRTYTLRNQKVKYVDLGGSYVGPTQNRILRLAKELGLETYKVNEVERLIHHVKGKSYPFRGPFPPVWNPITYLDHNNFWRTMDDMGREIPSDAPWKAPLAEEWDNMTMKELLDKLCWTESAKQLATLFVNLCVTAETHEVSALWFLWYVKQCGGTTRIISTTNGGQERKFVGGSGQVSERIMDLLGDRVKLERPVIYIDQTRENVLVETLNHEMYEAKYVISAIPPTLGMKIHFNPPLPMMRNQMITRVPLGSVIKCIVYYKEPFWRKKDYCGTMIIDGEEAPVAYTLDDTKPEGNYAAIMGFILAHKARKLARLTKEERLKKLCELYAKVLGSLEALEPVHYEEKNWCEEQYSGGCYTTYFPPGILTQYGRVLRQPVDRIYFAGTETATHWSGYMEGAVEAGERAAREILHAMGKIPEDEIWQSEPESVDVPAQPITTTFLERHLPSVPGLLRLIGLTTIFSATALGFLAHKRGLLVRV
Summary of the method: (§4)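 Purchased MAO-A or MAO-B activity measured as kynuramine metabolism, with fluorescence read at Ex 310/Em 380 nm. IC50 fitted, N = 2.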

[11] = target: T4, Amine oxidase [flavin-containing] A (Homo sapiens, UniProt P21397); test: Inhibition of MAOA (unknown origin) using kynuramine as substrate; summary of the method: as §4
T4 sequence (P21397 whole entry): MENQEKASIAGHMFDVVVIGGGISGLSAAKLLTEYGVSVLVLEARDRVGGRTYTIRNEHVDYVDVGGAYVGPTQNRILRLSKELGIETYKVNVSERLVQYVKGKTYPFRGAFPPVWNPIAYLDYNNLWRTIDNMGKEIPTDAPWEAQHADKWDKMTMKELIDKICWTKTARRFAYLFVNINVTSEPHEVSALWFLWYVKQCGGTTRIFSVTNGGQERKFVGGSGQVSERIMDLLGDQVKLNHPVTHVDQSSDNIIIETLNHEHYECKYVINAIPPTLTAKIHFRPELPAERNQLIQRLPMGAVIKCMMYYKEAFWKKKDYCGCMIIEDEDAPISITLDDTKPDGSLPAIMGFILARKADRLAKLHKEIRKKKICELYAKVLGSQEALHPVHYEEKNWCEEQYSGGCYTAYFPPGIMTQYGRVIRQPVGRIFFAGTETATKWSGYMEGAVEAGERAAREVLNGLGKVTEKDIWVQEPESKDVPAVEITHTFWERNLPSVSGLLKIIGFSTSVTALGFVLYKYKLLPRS

PBMC = test: Cytotoxicity against PBMC (unknown origin) assessed as cell death; assay type: cell-based
U-266 [12] = test: Induction of endoplasmic reticulum stress in human U266 cells assessed as reduction in full length ATF6 measured after 2 to 8 hrs by Western blot analysis; assay type: functional, cell-based
Summary of the method: (§5)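 U266 cells treated with compound or DMSO for 2, 4 and 8 h. Lysates resolved on 8–10% SDS-PAGE and transferred to PVDF. Blocked in 5% milk/TBST, probed overnight at 4 °C for p-eIF2α, ATF4 and ATF6 (this antibody detects full-length ATF6 only), with β-actin as loading control. Chemiluminescent detection; n = 3.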

U-266 [13] = test: Induction of endoplasmic reticulum stress in human U266 cells assessed as increase in eIF2alpha phosphorylation measured after 2 to 8 hrs by Western blot analysis; assay type: functional, cell-based; summary of the method: as §5
U-266 [14] = test: Induction of apoptosis in human U266 cells at 12.5 to 50 uM measured after 18 hrs by Annexin V-FITC/propidium iodide staining based flow cytometry; assay type: functional, cell-based
Summary of the method: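 U266 cells treated with compound or DMSO vehicle for 18 h, washed in ice-cold PBS, then stained with Annexin V-FITC/PI in binding buffer for 15 min at 37 °C in the dark. At least 10,000 cells analysed by flow cytometry. Mean ± SD, n = 3 independent experiments.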

U-266 [15] = test: Induction of endoplasmic reticulum stress in human U266 cells assessed as increase in ATF4 level measured after 2 to 8 hrs by Western blot analysis; assay type: functional, cell-based; summary of the method: as §5
ERO1-like protein alpha [16] = target: T2, ERO1-like protein alpha; test: Inhibition of recombinant human Ero1Lalpha C104A/C131A/C166A triple mutant (22 to 468 residues) expressed in Escherichia coli BL21(DE3)-RIL using human PDI as substrate measured after 30 mins by Amplex red dye based fluorescence assay

Row | inhibition [2] | IC50 (ERO1-like protein alpha [3]) [µM] | Tm [4] [°C] | Tm [5] [°C] | solubility [6] | solubility [7] | inhibition [8] | IC50 [10] [µM] | IC50 [11] [µM] | IC50 (ERO1-like protein alpha [16]) [µM] | Structure (SMILES) | IC50 (U-266 [1]) [µM] | IC50 (MM1.S) [µM] | IC50 [9] [µM] | Activity (PBMC) | Activity (U-266 [12]) | Activity (U-266 [13]) | Activity (U-266 [14]) | Activity (U-266 [15])
1 | Dose-dependent effect | 12.2 | 57.7 | 59.8 | Insoluble | – | – | – | – | – | [N-]=[N+]=Nc1cccc(-c2ccc(/C=C3/C(=O)N(c4ccc(Cl)c(C(=O)O)c4)N=C3C(F)(F)F)o2)c1 | 14.7 | 18.8 | – | – | – | – | – | –
2 | – | – | – | – | – | Insoluble | – | – | – | – | [N-]=[N+]=Nc1ccc(-c2ccc(/C=C3/C(=O)N(c4ccc(Cl)c(C(=O)O)c4)N=C3C(F)(F)F)o2)cc1 | 7.03 | 17.3 | – | – | – | – | – | –
3 | Dose-dependent effect | 12.7 | 59.2 | 55.9 | Insoluble | – | Active | 30.6 | 7.91 | 22.1 | O=C(O)c1cc(N2N=C(C(F)(F)F)/C(=C/c3ccc(-c4ccccc4)o3)C2=O)ccc1Cl | 10.1 | 14.7 | 4.16 | Toxic | Active | Active | Active | Active
